CAL PDZ FP-1: inhibitors of human CAL PDZ peptide binding | inhibition, % at 24.9 µM | Q9HD26 | AID 602252 | purified CAL PDZ, TMR-peptide fluorescence polarization, 1 h | hit rate 0.92% among 300,000;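 active means mean inhibition of at least 30% with at least half of replicates also reaching 30%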
ARNT TACC3 PPI: disruptors of human ARNT/TACC3 interaction | Q9Y6A5 | AlphaScreen His-ARNT PAS-B/GST-TACC3 binding, luminescence; TACC3 fragment carries E629A point mutation | inhibition, % at 9.99 µM | hit rate 0.66% among 390,000;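 active means mean inhibition of replicates at least 50% and at least half of replicates each reaching 50%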
CAL PDZ FP-2: inhibitors of human CAL PDZ peptide binding | Q9HD26 | purified CAL PDZ, TMR-peptide fluorescence polarization, 1 h | inhibition, % at 20 µM | hit rate 0.02% among 330,000;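 active means highest replicate inhibition of at least 40%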
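material = purified tagged CAL PDZ domain construct (CerCALP) | compound dosing = 20 µM, one dose | times = 1 h at RT | measured by = fluorescence polarization from S- and P-plane intensities, G-factor corrected | read-out = inhibition from polarization loss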
CaV13 ICDI inh: Primary screen for inhibitors of IQ motif and Ca2+-dependent inactivation inhibitor domain binding in CACNA1D, Förster resonance energy transfer in living cells, …; inhibition, % at 12.3 µM; HEK cells, CFP/YFP FRET ICDI-IQ, plate reader, 10 min; percent FRET-ratio fall versus neutral wells; hit rate 0.098% among 340,000;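 active means mean replicate inhibition of at least 30% and at least 1% of replicates passing that level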
Numbers stand for hits; n = inactive; x = no result shown; + = active, no number. Rows were chosen to be rich in hits. Some 1.2% of all compounds tested hit in one or more screens of this group.

SMILES	CAL PDZ FP-1	ARNT TACC3 PPI	CAL PDZ FP-2	CaV13 ICDI inh
COc1ccc(CN(C)C(=O)CNC(=O)CNC(=O)c2ccc(Cl)cc2Cl)cc1F	+	n	n	n
C/C(=N\NC(=O)COc1ccccc1-c1ccccc1)c1ccccn1	n	8.8	n	x
CO[C@H]1CN(C)C(=O)c2cc(NC(=O)c3ccccc3)ccc2OC[C@@H](C)N(C(C)=O)C[C@@H]1C	x	n	x	x
CO[C@@H]1CN(C)C(=O)c2ccc(NS(C)(=O)=O)cc2OC[C@H](C)N(C(=O)NC(C)C)C[C@H]1C	x	n	x	x
C[C@@H]1CN([C@@H](C)CO)C(=O)c2cc(C#CC3(O)CCCC3)cnc2O[C@@H]1CN(C)C(=O)Cc1cccnc1	x	n	x	x
C/C(=N\NC(=O)c1ccccc1)c1c(C)[nH]n(-c2ccccc2)c1=O	x	42	n	n
Cc1ccc(S(=O)(=O)Nc2cccc3ncccc23)s1	n	70.1	x	x
COc1ccc(NC(=S)Nc2cccc3cnccc23)cc1	n	15	n	n
Cc1cc(C)n(-c2nnc(C)c(=O)[nH]2)n1	n	60.0	n	n
Cn1c(NCC(O)CO)nc2c1c(=O)n(Cc1ccc(Cl)c(Cl)c1)c(=O)n2C (stereo not drawn)	n	n	n	x
C[C@H](CO)N1C[C@H](C)[C@H](CN(C)C(=O)Nc2ccc(F)cc2)Oc2ccc(NC(=O)Cc3ccccc3)cc2C1=O	x	n	x	x
C[C@@H]1CN([C@@H](C)CO)C(=O)c2cc(NC(=O)CCCN(C)C)ccc2O[C@@H](C)CCCCO[C@@H]1CN(C)S(C)(=O)=O	x	n	x	x
Cc1ccc2nc3c(cc(C(N)=S)c(=N)n3CCCOC(C)C)c(=O)n2c1	n	n	n	34.0
COc1ccc(CNC(=O)c2sc(=O)n(Cc3ccc(C)cc3)c2C)cc1OC	x	x	x	55
COc1cccc(/C=N/Nc2cc(N3CCOCC3)ncn2)c1O	n	48.5	n	n
O=C(Nc1ccc(CN2CCOCC2)cc1)c1ccc(-c2cccc(Cl)c2)o1	89.2	n	n	n
Cc1oc(-c2ccccc2)nc1C(=O)OCC(=O)NC(C)c1ccccc1 (stereo not drawn)	n	x	n	n
COCCN=c1scc(-c2cccs2)n1/N=C(\C)c1ccco1	n	46	n	n
NS(=O)(=O)c1ccc(CNC(=O)C(c2ccccc2)c2ccccc2)cc1	n	n	n	n
OCCCc1cn(Cc2ccccc2)c2ccccc12	56.2	n	x	n
CN1CCN(Cc2cc(COCc3ccccc3)c3cccnc3c2O)CC1	n	n	n	x
NC(=O)CC(NC(=O)Cc1cccc2ccccc12)c1ccc(NCc2ccccn2)c([N+](=O)[O-])c1 (stereo not drawn)	32	n	n	n
C#CCOCCOCCOCCNc1nc(N2CCN(C(=O)[C@H](CCCCN)n3cc([C@@H](N)CC(C)C)nn3)CC2)nc(N2CCN(C(=O)[C@H](Cc3cc4ccccc4[nH]3)n3cc([C@@H](N)Cc4ccc(O)cc4)nn3)CC2)n1	n	46	n	x
CC1(C)CC(=O)C(C=Nc2cccnc2)=C(O)C1	n	n	n	n
CCC(=O)N(C)C[C@H]1Oc2ncc(C3=CCCC3)cc2C(=O)N([C@H](C)CO)C[C@@H]1C	x	n	x	x
SMILES	CAL PDZ FP-1	ARNT TACC3 PPI	CAL PDZ FP-2	CaV13 ICDI inh
Cc1ccccc1OCC(=O)N/N=C/c1cccc2cccnc12	x	65.2	n	n
N/C(=N\OC(=O)c1ccc2c(c1)OCO2)c1ccncc1	48.3	n	n	n
O=C(c1ccc2nccnc2c1)N1CCCC(Nc2ccc(F)c(F)c2)C1 (stereo not drawn)	51	n	n	n
COCC(=O)N(C)C[C@@H]1Oc2cc(-c3ccc(F)cc3)ccc2S(=O)(=O)N([C@@H](C)CO)C[C@@H]1C	x	n	x	x
O=C(c1cc(Cl)ccc1F)N1CCCC(Nc2ccc3c(c2)OCCO3)C1 (stereo not drawn)	37	n	n	n
O=C(O)c1cccc(NC(=O)c2cn(-c3ccccc3)nc2-c2cccc(Br)c2)c1	n	n	x	69
C[C@@H]1CN([C@H](C)CO)S(=O)(=O)c2ccc(C#CC3CC3)cc2O[C@@H]1CN(C)C(=O)CN(C)C	x	n	x	x
O=C1C2C3CC(C(Br)C3Br)C2C(=O)N1c1ccccn1 (stereo not drawn)	44	n	n	n
COc1ccccc1C(=O)N/N=C/C(C)=C/c1ccccc1	35	n	n	n
Cc1ccc(S(=O)(=O)Nc2ccc3c(c2)C(=O)N([C@@H](C)CO)C[C@@H](C)[C@H](CN(C)S(C)(=O)=O)OCCCC[C@@H](C)O3)cc1	x	n	x	x
O=C(Nc1cc(F)ccc1F)N1C[C@H]2[C@@H](c3ccccc31)[C@@H](CO)N2Cc1ccncc1	x	n	x	x
CCCOc1ccccc1/C=C1\SC(N)=NC1=O	n	n	n	43.5
CCn1c(=N)c(C(=O)NC)cc2c(=O)n3cccc(C)c3nc21	n	n	n	x
C[C@H]1CCCCO[C@H](CN(C)S(=O)(=O)c2ccc(F)cc2)[C@@H](C)CN([C@@H](C)CO)C(=O)c2cc(NC(=O)Nc3ccccc3)ccc2O1	x	n	x	x
O=C(N[C@@H]1CC[C@H](CCNS(=O)(=O)c2ccc(F)cc2)O[C@H]1CO)C1CCCC1	x	n	x	x
Cc1ccc(S(=O)(=O)Nc2ccc3c(c2)CC(=O)N([C@@H](C)CO)C[C@H](C)[C@H](CN(C)CC2CCCCC2)O3)cc1	x	n	x	x
O=C(c1cccc(S(=O)(=O)NCc2ccccc2)c1)N1CCCC1	85.3	n	n	n
Cc1ccc2nc3c(cc(C(=O)NCc4ccccc4)c(=N)n3CCCn3ccnc3)c(=O)n2c1	n	n	n	+
COc1ccc(/C=N/N=C2/NC(=O)C(CC(=O)NC(N)=O)S2)cc1 (stereo not drawn)	49	n	n	n
CCCNC(=O)Nc1ccc2c(c1)OC[C@H](C)N(CCC(F)(F)F)C[C@@H](C)[C@H](OC)CN(C)C2=O	x	n	x	x
CC(C)CCN1C(=O)c2ccc(C(=O)Nc3cc(C(=O)O)cc(C(=O)O)c3)cc2C1=O	33	n	n	n
CCCOc1ccc(C(=O)NNC(=S)NC(=O)c2ccco2)cc1	n	n	n	34.6
C[C@@H]1CN([C@@H](C)CO)C(=O)c2cc(C#CCN(C)C)cnc2O[C@H]1CN(C)C(=O)Cc1cccnc1	x	n	x	x
CC(C)C#Cc1ccc2c(c1)O[C@H](CN(C)C(=O)c1ccccn1)[C@H](C)CN([C@H](C)CO)S2(=O)=O	x	n	x	x
NS(=O)(=O)c1ccc(CNC(=O)/C=C/c2c(F)cccc2Cl)cc1	70	n	n	n
SMILES	CAL PDZ FP-1	ARNT TACC3 PPI	CAL PDZ FP-2	CaV13 ICDI inh
CCCNc1nc2c(c(=O)[nH]c(=O)n2C)n1Cc1cccc(Br)c1	36.3	n	x	x
C/C(=N\NC(=O)c1ccc2c(c1)OCO2)c1ccc2c(c1)OCO2	47.5	n	n	n
CCSc1nnc(NC(=O)Cc2ccc(OC)c(S(=O)(=O)N3CCOCC3)c2)s1	39.1	n	n	n
COCC#Cc1cnc2c(c1)C(=O)N([C@@H](C)CO)C[C@H](C)[C@@H](CN(C)C(=O)Nc1ccccc1F)O2	x	n	x	x
CCCNC(=O)[C@@H]1[C@@H](CO)[C@@H]2Cn3c(ccc(-c4cccc(F)c4)c3=O)[C@H]1N2C(=O)CC	x	n	x	x
O=C(Cn1cnc([N+](=O)[O-])n1)N/N=C/c1ccc(O)cc1O	n	63	n	n
CCN1CCc2c(sc(NC(=O)Cc3ccccc3)c2C(N)=O)C1	x	n	n	n
Cn1c(=N)c(S(=O)(=O)c2ccccc2)cc2c(=O)n3ccccc3nc21	n	n	n	34
O=C(Cn1ncc2c([nH]c3ccccc32)c1=O)N1CCOCC1	39	n	n	n
CC(C)Cc1nnc(NC(=O)c2cccc(S(=O)(=O)N3CCN(C)CC3)c2)s1	n	n	n	n
O=c1ccc2c(-c3ccccc3)c3ccc(O)cc3oc-2c1	n	n	x	n
Cc1ccc(-c2nc(N)n(C(=O)c3cccs3)n2)cc1	83.4	n	n	x

Source: PubChem
